Experiments:
P. falciparum NF54 = type: cell-based; settings: Plasmodium falciparum, NF54, read-out: IC50 P. falciparum proliferation
In short: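 Asynchronous asexual P. falciparum NF54 cultures grown by a standard protocol. Proliferation IC50 determined with DHA as positive and DMSO as negative control. Values are mean IC50 ± SD of at least two independent experiments run in triplicate.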

[1] = test system: P. falciparum NF54 synchronized asexual parasites; experiment: Stage-specificity during the asexual cell cycle; type: cell-based, Plasmodium falciparum; settings: 6 h; data not shown
In short: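 NF54 synchronized to 0–3 hpi by gelatin flotation, then 5% D-sorbitol 3 h later. Plated at 2% hematocrit, 0.5% starting parasitemia. 6 h exposure at 1×, 3× or 10× IC50 starting at 0, 6, 12, 18, 24, 30, 36 or 42 hpi, then cells washed in RPMI and recultured. Giemsa-smear parasitemia at 72 h post-synchronization; survival relative to DMSO. Three independent experiments, one well each; unpaired t test versus DMSO.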

Compound | IC50 (P. falciparum NF54) [nM] | activity on the ring stages [1]
C[C@H]1[C@@H](O)O[C@@H]2O[C@@]3(C)CC[C@H]4[C@H](C)CC[C@@H]1[C@@]24OO3 [dihydroartemisinin (DHA), dihydroartemisinin] | 5 ± 1 | –
Clc1ccc2c(N3CCN(CCCN4CCN(c5ccnc6cc(Cl)ccc56)CC4)CC3)ccnc2c1 [piperaquine] | – | not active

From publication PMC6978834 (ACS Central Science, 2019)
